Screening results (PubChem BioAssay)
ASAP1 GAP inh: inhibitors of human ASAP1 ArfGAP activity; Q9ULH1; actives 0.19% (n = 360,000); AID 624377; ASAP1-stimulated ARF1 GTP hydrolysis, GDP FP detection; inhibition, % at 16.5 µM; in the data active = inhibition above about 25%
Target sequence (Q9ULH1 325-724 limits assumed): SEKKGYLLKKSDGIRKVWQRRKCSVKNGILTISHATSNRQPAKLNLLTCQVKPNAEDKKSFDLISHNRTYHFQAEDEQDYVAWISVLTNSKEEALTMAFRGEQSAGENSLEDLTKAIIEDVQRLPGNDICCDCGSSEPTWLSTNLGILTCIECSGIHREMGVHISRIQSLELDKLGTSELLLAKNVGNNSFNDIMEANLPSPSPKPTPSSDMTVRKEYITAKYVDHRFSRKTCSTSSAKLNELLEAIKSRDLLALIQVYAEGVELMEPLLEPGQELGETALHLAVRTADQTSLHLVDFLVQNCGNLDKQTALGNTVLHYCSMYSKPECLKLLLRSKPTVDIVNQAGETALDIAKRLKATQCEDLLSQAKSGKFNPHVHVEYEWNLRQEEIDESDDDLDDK
ARFGAP1 inhibitor: inhibitors of rat ARFGAP1; actives 0.26% (n = 360,000); inhibition, % at 16.5 µM; AID 651572; Q62848; Arfgap1-stimulated ARF1 GTP hydrolysis, GDP FP detection;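 active = inhibition above a per-plate limit, mean inhibition of low control wells plus 3 SD, cut at about 25% in these data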
Target sequence (Q62848 1-136 limits assumed): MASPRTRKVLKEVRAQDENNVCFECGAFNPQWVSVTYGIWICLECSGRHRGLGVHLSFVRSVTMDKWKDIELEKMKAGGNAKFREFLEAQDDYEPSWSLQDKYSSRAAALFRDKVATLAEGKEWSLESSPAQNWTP
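Material: rat Arfgap1 catalytic domain, aa 1-136; also added: human ARF1(Δ1-17)-GTP substrate; compound dosing: one concentration, 16.5 µM, DMSO 1.26%; incubation: GTP hydrolysis reaction 2 h at 25 °C; measured by: Tracer-displacement fluorescence polarization with EDTA stop, 620/688 nm; evaluation: % inhibition from polarization; repeats: one replicate per compound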
Cardio protect: modulators protecting cardiomyocytes from myocardial damage | H9c2 cardiomyocytes, H2O2 injury protection, ATPLite, 2 h | protection from H2O2 cell death, % at 20 µM | actives 0.63% (n = 360,000) | AID 588492;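 active = compounds giving at least 50% protection of heart cells from peroxide-induced death in the single-dose screen, raw or plate-pattern-corrected value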
Neddylation inh: blocks human cullin neddylation. P61081+Q13564. TR-FRET cullin neddylation, biochemical. inhibition, % at 25 µM. actives 0.58% (n = 360,000). AID 651699; in the data active = inhibition above about 36%
Neddyl inh conf: cullin neddylation inhibition, confirmation; shares compounds with Neddylation inh; TR-FRET cullin neddylation biochemical assay; calls only at 25 µM; actives 13% (n = 1,800); in the data active = inhibition above about 40%;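 also: neddylation substrate is the cullin 1 ring ligase complex with SKP2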
Each line names hits and unclear results; the compound was inactive in the other large screens (follow-up assays come after a bar, where shown). Compounds with a hit are over-represented: about 1.6% of the library has one in this group of screens.

COCCCNC(=S)N(CCCO)Cc1cc2cc3c(cc2[nH]c1=O)OCO3	Neddylation inh 43 | Neddyl inh conf inactive
C=CCOc1ccccc1CNc1ccc2[nH]c(=O)[nH]c2c1	Neddylation inh 48 | Neddyl inh conf inactive
O=c1[nH]cnc2sc3c(c12)CCN(Cc1ccccc1)C3	Neddylation inh 39.7 | Neddyl inh conf inactive
CN1CCN(CCNC(=O)c2ccc3nc(-c4ccc(F)cc4)c(-c4ccc(F)cc4)nc3c2)CC1	Neddylation inh 51.2
CCOc1ccc(/C=N/NC(=O)c2cc3ccccc3cc2OC)cc1	Neddylation inh 42.5 | Neddyl inh conf inactive
OCC[C@@H]1C[C@H](O)[C@@H](O)[C@]2(OCc3cc(Cl)ccc32)O1	none
COc1ccc(C(C)C)cc1-c1cccc2nncn12	Neddylation inh 45 | Neddyl inh conf inactive
Cc1cccn2c(=O)c3cc(C(=O)N4CCCCC4C)sc3nc12 (stereo not drawn)	Neddylation inh 50.6 | Neddyl inh conf active
CCOC(=O)N1CCC(n2c(SCC(=O)N3CCC(C)CC3)nc3ccccc3c2=O)CC1	Cardio protect 67
O=c1oc2cccnc2n1CCS(=O)(=O)c1ccc(F)cc1	Neddylation inh 37.6 | Neddyl inh conf inactive
CN1C(=O)CC(N2CCC(c3nc4ccccc4s3)CC2)C1=O (stereo not drawn)	none
N#Cc1cccc(C(=O)C(=O)N2CCCN(Cc3ccc(F)cc3)CC2)c1	none (no result: Cardio protect)
CS(=O)(=O)N(CC(=O)N/N=C/c1cc2c(cc1Br)OCO2)c1ccccc1Br	none
O=C1OC(C(Cl)(Cl)Cl)Nc2ccccc21 (stereo not drawn)	Neddylation inh 38.5 | Neddyl inh conf inactive
CCCn1cnc2c(c1=O)c1nc3ccccc3nc1n2CCc1ccccc1	Neddylation inh 44.3 | Neddyl inh conf inactive
CN(C)CCN(Cc1cc2cc3c(cc2[nH]c1=O)OCO3)C(=S)NCc1ccco1	Neddylation inh 40 | Neddyl inh conf inactive
CCc1cc2c(=O)c(-c3nc4ccccc4n3C)c(C)oc2cc1OC(C)=O	Neddylation inh 40.9 | Neddyl inh conf inactive
CCNC(=O)N1CCN(c2ccc(N3CCN(Cc4ccccc4)[C@H](C)C3)c(C)c2)[C@H](C)C1	none (no result: Cardio protect, Neddylation inh)
Cc1nc2scc(C)n2c(=O)c1S(=O)(=O)NCC1CCN(Cc2ccc(Cl)cc2)CC1	Neddylation inh 45 | Neddyl inh conf inactive
c1ccc(Nc2cccc3c(Nc4ccccc4)cccc23)cc1	Neddylation inh 38 | Neddyl inh conf active
NC(=O)CSc1nnc2ccc(-c3ccc(Cl)cc3)nn12	Neddylation inh 42 | Neddyl inh conf inactive
O=C(N/N=C\c1cc(Cl)ccc1O)c1ccc(S(=O)(=O)N2CCCCC2)cc1	Cardio protect 63
C[C@@H]1ON(C)[C@H]2C[C@H]3c4[nH]c5c(-c6cccc(F)c6)cccc5c4CCN3C(=O)[C@@H]12	none (no result: Cardio protect, Neddylation inh)
COc1ccccc1CN1C(=O)C(Cc2ccccc2)ON=C1c1ncccc1C (stereo not drawn)	none
COc1ccc(-c2cnc3c(NC(C)=O)cc(-c4ccsc4)cn23)cc1OC	none (not shown: ASAP1 GAP inh, ARFGAP1 inhibitor, Neddylation inh)
COC(=O)N1C[C@H](OCCCOCc2ccccc2)[C@H]2C[C@@H]1c1ccccc1O2	none (no result: Cardio protect, Neddylation inh)
CC(=O)Nc1cc(-c2ccsc2)cn2c(-c3ccc(F)cc3)cnc12	Neddylation inh 42.4 | Neddyl inh conf inactive
Oc1ccc(Br)cc1-c1cc(-c2ccccc2Cl)[nH]n1	none
COc1ccc(NC(=O)C(c2ccc(C(F)(F)F)cc2)n2c(=O)c(-c3cc4ccccc4[nH]3)nc3ccccc32)cc1 (stereo not drawn)	none (not shown: Cardio protect, Neddylation inh)
Cc1ccsc1C(=O)OCC(=O)NC1CC1	none
CC(C)(C)Cc1c(-c2ccco2)nc2ccc(Cl)cn12	none
CCOc1cc(/C=C/c2nc3ccccc3s2)ccc1OCC(=O)N1CCOCC1	Neddylation inh 48
Cc1c(C(=O)O)sc2nc(/C=C/c3cccc(F)c3)[nH]c(=O)c12	Neddylation inh 40
NC(=O)c1cccc(Nc2nc(C(N)COCc3ccccc3)cs2)n1 (stereo not drawn)	Cardio protect 88.0
CC(C(=O)NC1CCCC1)N1C(=O)c2cccc3cccc1c23 (stereo not drawn)	Neddylation inh 38.0 | Neddyl inh conf inactive
COCCCNC(=S)N(CCO)Cc1cc2cc3c(cc2[nH]c1=O)OCO3	Neddylation inh 40 | Neddyl inh conf inactive
CC(NC(=O)C(C)N1c2cccc3cccc(c23)S1(=O)=O)c1ccccc1 (stereo not drawn)	Neddylation inh 42 | Neddyl inh conf inactive
COC(=O)C1=C(C)N(CC(C)C)C(=S)NC1c1ccc(-c2ccccc2)cc1 (stereo not drawn)	none (no result: Cardio protect, Neddylation inh)
COCCOC(=O)C(C#N)c1nc2ccccc2nc1N1CCCC1 (stereo not drawn)	Neddylation inh 41 | Neddyl inh conf inactive
COC(=O)c1ccc(C(=O)OC)c(NC(=O)/C=C/C(=O)O)c1	Neddylation inh 44 | Neddyl inh conf inactive
CCOC(=O)[C@]12CCCC=C1N(Cc1ccc3c(c1)OCO3)C(=O)[C@H](CC(=O)NCCCN1CCCC1=O)C2	none (no result: Cardio protect)
O=C(N[C@@H](Cc1cccnc1)C(=O)N1CCC[C@H]1C(=O)NC1CCCC1)C1CCCC1	none (no result: Cardio protect, Neddylation inh)
Cc1ccc(C(=O)N(C)[C@H]2C[C@H]3c4[nH]c5c(-c6ccccc6)cccc5c4CCN3C(=O)[C@H]2[C@H](C)O)cc1	none (no result: Cardio protect, Neddylation inh)
CCCc1cc2c(=O)c(-c3ccccn3)c(C)oc2cc1O	Neddylation inh 45.0 | Neddyl inh conf inactive
C[C@@H]1CN([C@H](C)CO)C(=O)c2cc(C#CC(C)(C)O)cnc2O[C@@H]1CN(C)C(=O)C1CC1	none
Cc1cc(Br)c2nc(-c3ccc(Cl)cc3)c(Cc3cccc(Cl)c3)n2c1	none (no result: Cardio protect, Neddylation inh)
Cc1cc(C)n(CCNC(=O)[C@@H](Cc2ccccc2)NC(=O)[C@H]2O[C@@H](n3ccc(=O)[nH]c3=O)[C@H](O)[C@@H]2O)n1	none (no result: Cardio protect, Neddylation inh)
COC(=O)[C@]12C[C@H](CC(=O)NCC3CCCCC3)C(=O)N(Cc3ccc4c(c3)OCO4)C1=C[C@H](C(C)(C)C)O[C@@H]2C	none (no result: Cardio protect, Neddylation inh)
CCN(CC)c1ccc(/C=N/NC(=O)C2CC2)cc1	Neddylation inh 51.0 | Neddyl inh conf active
O=C(NCc1ccco1)c1cnn2c(C(F)F)cc(-c3ccccc3)nc12	none (not shown: Neddylation inh)
O=C1N(Cc2ccccc2)c2ccc(Br)cc2[C@]12C[C@H](O)CO2	none (no result: Cardio protect)
CCOC(=O)Nc1c(C(=O)OC)[nH]c2cccc(OC)c12	Neddylation inh 42 | Neddyl inh conf inactive
CCNC(=S)N(CCN(C)C)Cc1cc2cc(OCC)ccc2[nH]c1=O	Neddylation inh 41 | Neddyl inh conf inactive
O=S(=O)(CCN1CCN(c2ccccn2)CC1)c1ccc(F)cc1	none
COc1ccc(-c2csc(Nc3ncccc3C)n2)cc1OC	none
CCC(C)Nc1ncnc2c1cnn2Cc1ccc(Cl)cc1 (stereo not drawn)	Cardio protect 88.7
CN=c1scc(C)n1/N=C/c1ccc(O)cc1	none
C=CCNC(=S)/N=c1/ccccn1C	none
Cc1oc2c(O)c(O)ccc2c(=O)c1-c1ccc(Cl)cc1	Cardio protect 72.3
c1cncc(-c2nc(N3CCOCC3)c3ccccc3n2)c1	none (no result: ASAP1 GAP inh, ARFGAP1 inhibitor)
CC/C(=N\Nc1ccnc2cc(Cl)ccc12)c1ccc(O)cc1	Neddylation inh 41 | Neddyl inh conf inactive
O=C(Nc1ccc2nc(-c3ccccc3)oc2c1)c1ccco1	Neddylation inh 38 | Neddyl inh conf inactive
CCCCc1cc(=O)oc2cc(OC3CCCCC3=O)ccc12 (stereo not drawn)	Neddylation inh 38.6 | Neddyl inh conf inactive
